# Ecoli WT expand – growth inhibitors of wild-type E. coli, primary screen, strain BW25113, expanded library, OD600 | 0.15% of 98,000 active | OD600 absorbance | growth inhibition, % at 100 µM;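 active means growth inhibition above about 50% at one test dose, limit read from the data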;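 further: growth measured after 20 h incubation at 37 °C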
# PLAP act – PLAP enzyme activators, biochemical, luminescence, HTS. Alkaline phosphatase, placental type (Homo sapiens), P05187. purified PLAP enzyme, luminescent substrate read-out; hits give high values. activation fold at 20 µM. 1.2% of 96,000 active. AID 696, 2007; in the data active means activation fold above about 2
# Target sequence (P05187 whole entry, looked up): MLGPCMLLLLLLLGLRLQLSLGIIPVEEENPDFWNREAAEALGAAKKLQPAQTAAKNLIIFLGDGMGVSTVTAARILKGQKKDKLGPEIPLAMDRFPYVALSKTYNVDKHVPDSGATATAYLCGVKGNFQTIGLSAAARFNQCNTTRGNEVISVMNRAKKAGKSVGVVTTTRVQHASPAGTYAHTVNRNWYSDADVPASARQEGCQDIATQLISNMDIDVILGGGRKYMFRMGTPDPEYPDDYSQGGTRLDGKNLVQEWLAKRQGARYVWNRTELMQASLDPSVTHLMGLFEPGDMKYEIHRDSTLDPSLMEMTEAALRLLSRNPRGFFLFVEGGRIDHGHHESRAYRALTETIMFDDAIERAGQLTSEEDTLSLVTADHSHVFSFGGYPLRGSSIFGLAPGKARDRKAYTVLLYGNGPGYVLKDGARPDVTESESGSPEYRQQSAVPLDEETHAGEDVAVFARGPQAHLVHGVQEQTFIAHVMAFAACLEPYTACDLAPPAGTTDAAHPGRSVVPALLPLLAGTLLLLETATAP
# Ecoli tolC – growth inhibitors of E. coli tolC mutant, primary screen, strain BW25113 ΔtolC::kan, 384-well; OD615; growth inhibition, % at 10 µM (by protocol); 2.2% of 65,000 active; AID 573, 2007;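 active means growth inhibition at or above a cutoff equal to the mean over every tested compound plus 3 SD, cut at about 60% in these data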;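 further: growth measured after 20 h incubation at 37 °C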
#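 signal = optical density read at 615 nm | test system = E. coli ΔtolC::kan strain BW25113 | timing = 20 h compound exposure of bacteria at 37 °C | buffer or medium = LB medium plus 50 µg/mL kanamycin | compound dosing = 10 µM final, single dose | evaluation = % inhibition of E. coli growth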
# HePTP inh – inhibitors of human HePTP phosphatase, primary screen, biochemical, absorbance, leukemia target | recombinant HePTP phosphatase activity, OD absorbance | Tyrosine-protein phosphatase non-receptor type 7 (Homo sapiens), P35236 | 0.64% of 110,000 active | AID 521, 2006 | inhibition, % at 20 µM; in the data active means inhibition above about 50%
# PostGolgi ctrl – growth inhibition of yeast control strain, primary screen, counter-screen for post-Golgi transport modulator project; efflux-deficient yeast background strain, growth absorbance A615, 16 h; inhibition, % at 10 µM; 5% of 98,000 active; AID 738, 2007
# PostGolgi yeast – phenotypic screen on post-Golgi transport, primary screen | post-Golgi transport phenotypic cell assay | inhibition, % at 10 µM | 0.9% of 98,000 active;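 further: yeast cells grown in 1536-well plates; yeast grown about 18 h at 30C before absorbance read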
# A number is an active result; n = inactive; x = no result shown; ! = a repeat was not active. A selection: hits, their analogues and other compounds. The true share with any hit is near 5.5%. Unless noted, no stated cut-off is given here; in the data, active means inhibition above about 30%; inactive means the rest.
SMILES,Ecoli WT expand,PLAP act,Ecoli tolC,HePTP inh,PostGolgi ctrl,PostGolgi yeast
O=C(CN1C(=O)CCC1=O)Nc1nc(-c2ccccn2)cs1,n,2.2,n,n,n,n
O=S1(=O)C=C(Oc2ccc3ccccc3c2)c2ccccc21,n,n,x,x,34,n
CCOC(=O)c1ccc(NC(=O)CCC(=O)OC)cc1,n,n,n,n,30,n
CCOC(=O)C1=C(C)Nc2nc(=S)[nH]n2C1c1ccc(Cl)cc1 (stereo not given),n,n,x,x,30.9,n
COc1ccccc1NC(=O)N(Cc1ccco1)Cc1cc2cccc(C)c2[nH]c1=O,n,n,n,n,37,n
CCCOC(=O)c1ccc(Oc2c(-c3ccc(OC)cc3O)n[nH]c2C)cc1,n,n,n,n,n,n
O=C(Nc1nc(-c2cccs2)cs1)c1ccc(S(=O)(=O)N2CCCCC2)cc1,n,n,n,n,41.4,n
Cc1ccc(C2=N/C(=C\c3cccs3)C(=O)N2Nc2ccccc2)cc1,n,n,x,x,31.9,n
O=C(COc1ccccc1)Nc1cccc([N+](=O)[O-])c1,x,x,x,n,x,x
O=C1NC(=O)N(c2ccc(Br)cc2)C(=O)/C1=C/c1ccco1,x,x,x,104,x,x
CCc1ccccc1NC(=O)/C(C#N)=C/c1cn(CC(=O)Nc2ccccc2)c2ccccc12,x,x,x,n,x,x
CSc1ccc(S(=O)(=O)N(CC(N)=O)c2ccc(C)cc2)cc1,x,x,x,n,x,x
O=C(CCC(=O)N/N=C/c1ccccc1C(F)(F)F)N/N=C/c1ccccc1C(F)(F)F,x,x,x,n,x,x
Cc1ccc([N+](=O)[O-])cc1Cc1cc(Cl)ccc1Cl,x,x,x,n,x,x
CCc1ccc(OCC(=O)N/N=C2\CC(=O)c3ccccc32)cc1,n,2.4,x,x,n,n
COc1ccc(-n2c(-c3ccccc3)cc3c2CCCC3=O)cc1,n,n,x,x,68,n
CC1=CC(C)(C)N(S(=O)(=O)c2ccc(C)cc2)c2ccccc21,n,n,x,x,32.1,n
CCc1cccc(CC)c1NC(=O)CSc1nc2ccc(N3C(=O)C4C5C=CC(C5)C4C3=O)cc2s1 (stereo not given),n,n,x,x,30.1,n
Cc1ccc(C(=O)N/C(=C/c2ccccc2Cl)C(=O)Nc2ccc(S(=O)(=O)Nc3nccs3)cc2)cc1,x,x,x,n,x,x
COC(=O)c1cccc(-c2ccc(/C=C3/C(=O)NN(c4cccc(Cl)c4)C3=O)o2)c1,x,x,x,n,x,x
Cc1ccc(S(=O)(=O)Nc2cccc3ccccc23)cc1[N+](=O)[O-],x,x,x,n,x,x
NC(=O)c1cc(NC(=O)c2ccc(Cl)c(Cl)c2)ccc1Cl,x,x,x,n,x,x
O=C(Nc1ccc(F)cc1)c1ccccc1C(F)(F)F,x,x,x,n,x,x
Cn1c(=O)c2c(nc(N3CCN(c4ccccn4)CC3)n2Cc2ccccc2Cl)n(C)c1=O,n,n,x,x,33.0,n
Cc1ccccc1/C=N/N1CCN(Cc2ccc(Cl)cc2)CC1,x,x,x,105,x,x
SMILES,Ecoli WT expand,PLAP act,Ecoli tolC,HePTP inh,PostGolgi ctrl,PostGolgi yeast
C/C=C/C=C(\NC(=O)c1ccccc1)C(=O)O,x,x,x,n,x,x
COc1ccc2c(C=Nc3c(C)n(C)n(-c4ccccc4)c3=O)c(O)n(Cc3ccco3)c(=O)c2c1,n,n,n,n,63!,n
CCCSc1nnc2nc(C)cc(C)n12,n,n,n,n,n,n
O=S(=O)(c1ccccc1)c1cnn(-c2ccccc2)c1-c1ccc(Cl)cc1,n,n,x,x,39,n
CCOCCOC(=O)C1=C(C)NC(=O)NC1c1ccc(O)cc1 (stereo not given),x,x,x,n,x,x
O=C1C(Cl)=CC(=NSc2nc3ccccc3s2)C=C1Cl,x,x,x,68,x,x
Cc1ccc(/C=C/C(=O)c2c3c(c(C)[nH]c2=O)CCCC3)cc1,x,x,x,n,x,x
CC(Oc1ccc(Cl)cc1Cl)C(=O)Nc1ccncc1 (stereo not given),n,n,n,n,43.7,57.9
CC(=O)N1c2ccccc2C(C)(c2ccccc2)CC1(C)C (stereo not given),n,n,x,x,n,n
CC1=CC(C)(C)Nc2ccc(OC(=O)CN3C(=O)c4cccc5cccc(c45)C3=O)cc21,n,n,x,x,n,33
CC1(C)CC(=O)c2sc(NC(=O)C3COc4ccccc4O3)nc2C1 (stereo not given),n,n,x,x,38.2,n
Cc1ccc(NC(=O)N(Cc2ccccc2)C(C)C2CC2)cc1 (stereo not given),x,x,x,102.4,x,x
Nc1cc(-c2ccc(Cl)cc2)nn1S(=O)(=O)c1cccc2nsnc12,n,n,x,x,65.7,58.0
COc1ccc(OCc2nnc3n2N=C(c2ccc(OC)cc2)CS3)cc1,n,n,n,n,32,n
CCN(CC)c1ccc(C2NC(=O)NC(C)=C2C(=O)OCCC#N)cc1 (stereo not given),x,x,x,n,x,x
CC(=O)N1CN(Cc2ccccn2)Cc2c1sc1c2CCCC1,n,n,n,n,36,n
Cc1noc(C)c1CSc1nc2ccccc2c(=O)n1-c1ccc(F)cc1F,n,n,n,n,55,n
Cc1cc(Cl)c(S(=O)(=O)N2CCCC2)cc1OCC(=O)NC1CCCCC1,n,2,x,x,n,n
COc1ccc(C(=O)Nc2nc(N3C(=O)c4ccccc4C3=O)n(-c3ccccc3)n2)cc1,n,2.2,x,x,n,n
O=C(NCc1ccccc1)c1ccc(C(=O)N(C2CCCCC2)C2CCCCC2)cc1,n,n,x,x,52,n
Cc1ccc(S(=O)(=O)NCC(=O)N(CC(=O)NC2CCCC2)c2ccc3c(c2)OCCO3)cc1,n,n,n,n,n,n
CC1=Nn2c(nc(-c3ccccc3)c2-c2ccccc2)N(CC(N)=O)C(=O)C1,n,n,n,n,n,n
O=S(=O)(c1cccs1)N1CCC(Cc2ccccc2)CC1,n,n,n,n,35,n
CCC1CCc2c(sc(NC(=O)c3ccoc3C)c2C(N)=O)C1 (stereo not given),n,n,n,n,30.3,n
CCC1=NN2C(=N)/C(=C/c3cccc(OCc4ccccc4F)c3)C(=O)N=C2S1,x,x,x,n,x,x
SMILES,Ecoli WT expand,PLAP act,Ecoli tolC,HePTP inh,PostGolgi ctrl,PostGolgi yeast
Cc1cc(C)c(C(N)=O)c(Nc2cc(Cl)ccc2Cl)n1,x,x,x,n,x,x
CCOCCCNC(=O)c1cc2sc(Cl)cc2n1CC,n,n,n,n,n,39
CCOC(=O)C(CC)Sc1nc2c(c(=O)[nH]c(=O)n2C)n1CCc1ccccc1 (stereo not given),n,2.8,n,n,n,n
CC(=O)Nc1sc2c(c1C(=O)N1CCOCC1)CCCCC2,n,n,n,n,n,n
Oc1ccccc1-c1cc(-c2ccco2)[nH]n1,n,n,x,n,30,n
COCCNC(=O)CN(c1cccc(Br)c1)S(=O)(=O)c1ccccc1,x,x,x,n,x,x
CCOC(=O)c1nnc(-c2ccccc2)nc1Sc1c(Cl)cccc1Cl,n,n,x,x,n,n
COc1ccc2nc(NC(=O)C3CCN(S(=O)(=O)c4cccnc4)CC3)sc2c1,n,n,x,x,n,n
CN(C)c1ccc(/C=C2\C(=O)Oc3ccccc3C2=O)cc1,x,x,x,n,x,x
CCOC(=O)c1ccc(Nc2c(CC)c(C)nc3ncnn23)cc1,n,x,n,n,n,n
